Key:
Assay type in all cases: functional
CWR22R [1] = assay: Antiproliferative activity against human 22Rv1 cells assessed as reduction in cell growth incubated for 96 hrs by propidium iodide based 2D monolayer assay; conditions: 22Rv1, 96 h
Outline: (§1)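 After 24 h recovery, compound in medium or medium alone (control wells) was added at 10 half-log concentrations from 0.0032 to 100 µM, in triplicate, with at most 0.3% DMSO. After 96 h, wells were PBS-washed, stained with 7 µg/ml PI and 0.1% Triton X-100, and fluorescence read at 530/620 nm. IC50 came from a 4-parameter fit, geometric mean.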

LNCaP [2] = assay: Antiproliferative activity against human LNCAP cells assessed as reduction in cell growth incubated for 96 hrs by propidium iodide based 2D monolayer assay; outline: as §1
VCaP [3] = assay: Antiproliferative activity against human VCaP cells assessed as reduction in cell growth incubated for 96 hrs by propidium iodide based 2D monolayer assay
Outline: (§2)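 VCaP cells in RPMI 1640 with 10% FCS at 37 °C, 5% CO2, seeded 4,000–20,000 cells/well and left 24 h before dosing. Compounds from DMSO stocks were diluted in half-log steps in medium, 10 concentrations 0.0032–100 μM, triplicate wells, max 0.3% DMSO. After 96 h, cells were washed, stained with 7 μg/ml propidium iodide plus 0.1% Triton X-100 for 1–2 h at room temperature, and fluorescence read at ex 530/em 620 nm.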

VCaP [4] = assay: Antiproliferative activity against human VCaP cells assessed as T/C value at 3.2 x 10^-2 uM incubated for 96 hrs by propidium iodide based 2D monolayer assay; outline: as §2
VCaP [5] = assay: Antiproliferative activity against human VCaP cells assessed as T/C value at 3.2 x 10^-1 uM incubated for 96 hrs by propidium iodide based 2D monolayer assay; outline: as §2
VCaP [6] = assay: Antiproliferative activity against human VCaP cells assessed as T/C value at 1 uM incubated for 96 hrs by propidium iodide based 2D monolayer assay
Outline: (§3)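 Cells were kept in RPMI 1640 with 25 mM HEPES, 10% FCS and gentamicin at 37 °C under 5% CO2, and plated at 4,000-20,000 cells/well. After 24 h recovery, compound in medium or medium alone (control wells) was added at 10 half-log concentrations from 0.0032 to 100 µM, in triplicate, with at most 0.3% DMSO. After 96 h, wells were PBS-washed, stained with 7 µg/ml PI and 0.1% Triton X-100, and fluorescence read at 530/620 nm. IC50 came from a 4-parameter fit, geometric mean.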

VCaP [7] = assay: Antiproliferative activity against human VCaP cells assessed as T/C value at 3.2 uM incubated for 96 hrs by propidium iodide based 2D monolayer assay; outline: as §3
VCaP [8] = assay: Antiproliferative activity against human VCaP cells assessed as T/C value at 1 x 10^1 uM incubated for 96 hrs by propidium iodide based 2D monolayer assay; outline: as §3
VCaP [9] = assay: Antiproliferative activity against human VCaP cells assessed as T/C value at 1 x 10^2 uM incubated for 96 hrs by propidium iodide based 2D monolayer assay; outline: as §3
LNCaP [10] = assay: Antiproliferative activity against human LNCAP cells assessed as T/C value at 3.2 x 10^-3 uM incubated for 96 hrs by propidium iodide based 2D monolayer assay; outline: as §3
LNCaP [11] = assay: Antiproliferative activity against human LNCAP cells assessed as T/C value at 1 x 10^-2 uM incubated for 96 hrs by propidium iodide based 2D monolayer assay; outline: as §3
LNCaP [12] = assay: Antiproliferative activity against human LNCAP cells assessed as T/C value at 3.2 x 10^-2 uM incubated for 96 hrs by propidium iodide based 2D monolayer assay; outline: as §3
LNCaP [13] = assay: Antiproliferative activity against human LNCAP cells assessed as T/C value at 1 x 10^-1 uM incubated for 96 hrs by propidium iodide based 2D monolayer assay; outline: as §3
LNCaP [14] = assay: Antiproliferative activity against human LNCAP cells assessed as T/C value at 3.2 x 10^-1 uM incubated for 96 hrs by propidium iodide based 2D monolayer assay; outline: as §3
LNCaP [15] = assay: Antiproliferative activity against human LNCAP cells assessed as T/C value at 1 uM incubated for 96 hrs by propidium iodide based 2D monolayer assay; outline: as §3
LNCaP [16] = assay: Antiproliferative activity against human LNCAP cells assessed as T/C value at 3.2 uM incubated for 96 hrs by propidium iodide based 2D monolayer assay; outline: as §3
LNCaP [17] = assay: Antiproliferative activity against human LNCAP cells assessed as T/C value at 1 x 10^1 uM incubated for 96 hrs by propidium iodide based 2D monolayer assay; outline: as §3
LNCaP [18] = assay: Antiproliferative activity against human LNCAP cells assessed as T/C value at 3.2 x 10^1 uM incubated for 96 hrs by propidium iodide based 2D monolayer assay; outline: as §3
CWR22R [19] = assay: Antiproliferative activity against human 22Rv1 cells assessed as T/C value at 3.2 x 10^-3 uM incubated for 96 hrs by propidium iodide based 2D monolayer assay; outline: as §3
CWR22R [20] = assay: Antiproliferative activity against human 22Rv1 cells assessed as T/C value at 1 x 10^-2 uM incubated for 96 hrs by propidium iodide based 2D monolayer assay; outline: as §3
CWR22R [21] = assay: Antiproliferative activity against human 22Rv1 cells assessed as T/C value at 3.2 x 10^-2 uM incubated for 96 hrs by propidium iodide based 2D monolayer assay; outline: as §3
CWR22R [22] = assay: Antiproliferative activity against human 22Rv1 cells assessed as T/C value at 1 x 10^-1 uM incubated for 96 hrs by propidium iodide based 2D monolayer assay; outline: as §3
CWR22R [23] = assay: Antiproliferative activity against human 22Rv1 cells assessed as T/C value at 1 uM incubated for 96 hrs by propidium iodide based 2D monolayer assay; outline: as §3
CWR22R [24] = assay: Antiproliferative activity against human 22Rv1 cells assessed as T/C value at 3.2 x 10^1 uM incubated for 96 hrs by propidium iodide based 2D monolayer assay; outline: as §3
CWR22R [25] = assay: Antiproliferative activity against human 22Rv1 cells assessed as T/C value at 1 x 10^2 uM incubated for 96 hrs by propidium iodide based 2D monolayer assay; outline: as §3
DU-145 [26] = assay: Antiproliferative activity against human DU145 cells assessed as T/C value at 3.2 x 10^-3 uM incubated for 96 hrs by propidium iodide based 2D monolayer assay; outline: as §1
DU-145 [27] = assay: Antiproliferative activity against human DU145 cells assessed as T/C value at 1 x 10^-2 uM incubated for 96 hrs by propidium iodide based 2D monolayer assay; outline: as §1
DU-145 [28] = assay: Antiproliferative activity against human DU145 cells assessed as T/C value at 3.2 x 10^-2 uM incubated for 96 hrs by propidium iodide based 2D monolayer assay; outline: as §1
DU-145 [29] = assay: Antiproliferative activity against human DU145 cells assessed as T/C value at 1 x 10^-1 uM incubated for 96 hrs by propidium iodide based 2D monolayer assay; outline: as §1
DU-145 [30] = assay: Antiproliferative activity against human DU145 cells assessed as T/C value at 3.2 uM incubated for 96 hrs by propidium iodide based 2D monolayer assay; outline: as §3
DU-145 [31] = assay: Antiproliferative activity against human DU145 cells assessed as T/C value at 3.2 x 10^1 uM incubated for 96 hrs by propidium iodide based 2D monolayer assay; outline: as §3
DU-145 [32] = assay: Antiproliferative activity against human DU145 cells assessed as T/C value at 1 x 10^2 uM incubated for 96 hrs by propidium iodide based 2D monolayer assay; outline: as §3

Structure (SMILES)	IC50 (CWR22R [1])	IC70 (CWR22R [1])	IC50 (LNCaP [2])	IC70 (LNCaP [2])	IC50 (VCaP [3])	IC70 (VCaP [3])	T/C (VCaP [4])	T/C (VCaP [5])	T/C (VCaP [6])	T/C (VCaP [7])	T/C (VCaP [8])	T/C (VCaP [9])	T/C (LNCaP [10])	T/C (LNCaP [11])	T/C (LNCaP [12])	T/C (LNCaP [13])	T/C (LNCaP [14])	T/C (LNCaP [15])	T/C (LNCaP [16])	T/C (LNCaP [17])	also measured
CC1(C)C(=O)N(c2ccc(C#N)cc2C(F)(F)F)C(=S)N1c1cccc(S(F)(F)(F)(F)F)c1	100 µM	> 100 µM	4.1 µM	19.9 µM	100 µM	> 100 µM	88%	89%	76%	64%	59%	57%	83%	91%	103%	94%	85%	79%	54%	36%	T/C (LNCaP [18]): 32%; T/C (CWR22R [19]): 104%; T/C (CWR22R [20]): 104%; T/C (CWR22R [21]): 107%; T/C (CWR22R [22]): 102%; T/C (CWR22R [23]): 97%; T/C (CWR22R [24]): 56%; T/C (CWR22R [25]): 51%; T/C (DU-145 [26]): 102%; T/C (DU-145 [27]): 104%; T/C (DU-145 [28]): 107%; T/C (DU-145 [29]): 103%; T/C (DU-145 [30]): 116%; T/C (DU-145 [31]): 87%; T/C (DU-145 [32]): 83%
CC1(C)C(=O)N(c2ccc(C#N)cc2C(F)(F)F)C(=S)N1c1ccc(S(F)(F)(F)(F)F)cc1	5.4 µM	8.45 µM	3 µM	5.34 µM	100 µM	> 100 µM	103%	89%	85%	74%	59%	47%	76%	76%	78%	77%	82%	66%	51%	12%	T/C (LNCaP [18]): 10%; T/C (CWR22R [19]): 106%; T/C (CWR22R [20]): 104%; T/C (CWR22R [21]): 104%; T/C (CWR22R [22]): 98%; T/C (CWR22R [23]): 99%; T/C (CWR22R [24]): 17%; T/C (CWR22R [25]): 12%; T/C (DU-145 [26]): 105%; T/C (DU-145 [27]): 111%; T/C (DU-145 [28]): 111%; T/C (DU-145 [29]): 114%; T/C (DU-145 [30]): 102%; T/C (DU-145 [31]): 37%; T/C (DU-145 [32]): 16%

Reference: ChEMBL document CHEMBL4364301 (Eur J Med Chem, 2019)
